ChEMBL document CHEMBL1155944 (J Med Chem, 2008)
Active and inactive are the calls of the source. The calls are words filed in the database; no cut-off is given here.

Columns and labels:
[1] = biological target: Gamma-aminobutyric acid receptor subunit alpha-6 (Rattus norvegicus) (UniProt P30191); test: Displacement of [3H]Muscimol from GABAAalpha6 receptor in Sprague-Dawley rat brain cerebellum membrane at 1 mM; assay type: tissue-based
Outline: (§1)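 Well-washed membranes from adult male Sprague-Dawley rat cortex or cerebellum (50–200 μg protein). Incubated 60 min on ice in 50 mM Tris/citrate, pH 7.3, with 6 nM [3H]muscimol and test compound. […] Filtered and counted by scintillation. IC50 and pseudo-Hill coefficient obtained by nonlinear regression.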

[2] = species on record: Rattus norvegicus; test: Displacement of [3H]Muscimol from GABAA alpha-1-alpha-5 receptor in Sprague-Dawley rat brain cortex membrane at 100 uM; outline: as §1
[3] = species on record: Rattus norvegicus; test: Displacement of [3H]Muscimol from GABAA alpha-1-alpha-5 receptor in Sprague-Dawley rat brain cortex membrane at 1 mM; outline: as §1
[4] = biological target: Gamma-aminobutyric acid receptor subunit alpha-6 (Rattus norvegicus) (UniProt P30191); test: Displacement of [3H]Muscimol from GABAAalpha6 receptor in Sprague-Dawley rat brain cerebellum membrane at 100 uM; assay type: tissue-based; outline: as §1
[5] = (§2) Displacement of [3H]Muscimol from GABAA alpha-1-alpha-5 receptor in Sprague-Dawley rat brain cortex membrane; outline: as §1
[6] = species on record: Rattus norvegicus; test: as §2; outline: as §1
[7] = biological target: Gamma-aminobutyric acid receptor subunit alpha-6 (Rattus norvegicus) (UniProt P30191); test: (§3) Displacement of [3H]Muscimol from GABAAalpha6 receptor in Sprague-Dawley rat brain cerebellum membrane; assay type: tissue-based; outline: as §1
[8] = biological target: Gamma-aminobutyric acid receptor subunit alpha-6 (Rattus norvegicus, UniProt P30191); test: as §3; assay type: tissue-based; outline: as §1
[9] = biological target: Gamma-aminobutyric acid receptor subunit alpha-6 (Rattus norvegicus) (UniProt P30191); test: Antagonist activity at recombinant rat GABAA alpha-6-beta-3-gamma-2 receptor expressed in HEK293 cells assessed as inhibition of GABA-induced current at 1 mM by whole-cell patch-clamp technique; assay type: functional, cell-based; set-up: scale not given: the % may be the effect or the level left
Outline: (§4)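 HEK293 cells transiently transfected by calcium phosphate with rat αi, β3, γ2S and EGFP cDNAs, recorded 2 days later. Whole-cell patch clamp in HEPES saline, pH 7.35. […] Response expressed relative to the GABA-alone current. Data from at least four cells.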

[10] = biological target: T1, GABA A receptor alpha-2/beta-2/gamma-2 (Rattus norvegicus) (UniProt P18508+P23576+P63138); test: Antagonist activity at recombinant rat GABAA alpha-2-beta-3-gamma-2 receptor expressed in HEK293 cells assessed as inhibition of GABA-induced current at 1 mM by whole-cell patch-clamp technique; assay type: functional, cell-based; set-up: scale not given: the % may be the effect or the level left; outline: as §4
[11] = biological target: Gamma-aminobutyric acid receptor subunit alpha-4 (Rattus norvegicus) (UniProt P28471); test: Antagonist activity at recombinant rat GABAA alpha-4-beta-3-gamma-2 receptor expressed in HEK293 cells assessed as inhibition of GABA-induced current at 1 mM by whole-cell patch-clamp technique; assay type: functional, cell-based; set-up: scale not given: the % may be the effect or the level left; outline: as §4
[12] = biological target: GABA A receptor alpha-5/beta-3/gamma-2 (Rattus norvegicus) (UniProt P18508+P19969+P63079); test: Intrinsic activity at recombinant rat GABAA alpha-5-beta-3-gamma-2 receptor expressed in HEK293 cells assessed as induction of current at 1 mM by whole-cell patch-clamp technique relative to GABA; assay type: cell-based
Outline: (§5)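 Rat αiβ3γ2S receptors transiently expressed in HEK293 cells, with EGFP marking transfected cells, recorded 2 days after transfection. Whole-cell patch clamp in HEPES saline, pH 7.35. Drug applied alone at 1, 10, 100 and 1000 μM. […] Data from at least four cells.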

[13] = biological target: T1, GABA A receptor alpha-2/beta-2/gamma-2 (Rattus norvegicus); test: Intrinsic activity at recombinant rat GABAA alpha-2-beta-3-gamma-2 receptor expressed in HEK293 cells assessed as induction of current at 1 mM by whole-cell patch-clamp technique relative to GABA; assay type: cell-based; outline: as §5
[14] = biological target: Gamma-aminobutyric acid receptor subunit alpha-3 (Rattus norvegicus) (UniProt P20236); test: Intrinsic activity at recombinant rat GABAA alpha-3-beta-3-gamma-2 receptor expressed in HEK293 cells assessed as induction of current at 1 mM by whole-cell patch-clamp technique relative to GABA; assay type: cell-based; outline: as §5
[15] = biological target: Gamma-aminobutyric acid receptor subunit alpha-6 (Rattus norvegicus) (UniProt P30191); test: Intrinsic activity at recombinant rat GABAA alpha-6-beta-3-gamma-2 receptor expressed in HEK293 cells assessed as induction of current at 1 mM by whole-cell patch-clamp technique relative to GABA; assay type: cell-based; outline: as §5
[16] = biological target: Gamma-aminobutyric acid receptor subunit alpha-4 (Rattus norvegicus) (UniProt P28471); test: Intrinsic activity at recombinant rat GABAA alpha-4-beta-3-gamma-2 receptor expressed in HEK293 cells assessed as induction of current at 1 mM by whole-cell patch-clamp technique relative to GABA; assay type: cell-based; outline: as §5
[17] = biological target: GABA-A receptor; alpha-1/beta-2/gamma-2 (Rattus norvegicus) (UniProt P18508+P62813+P63138); test: Intrinsic activity at recombinant rat GABAA alpha-1-beta-3-gamma-2 receptor expressed in HEK293 cells assessed as induction of current at 1 mM by whole-cell patch-clamp technique relative to GABA; assay type: cell-based; outline: as §5
[18] = system: Oocyte; test: Activity at rat GABAA alpha-1R66C-beta-2 receptor mutant expressed in Xenopus laevis oocytes assessed as inhibition of GABA-induced current at -60 mV by Two-Electrode voltage clamp method; assay type: cell-based
[19] = system: Oocyte; test: Activity at rat GABAA alpha-1T129C-beta-2 receptor mutant expressed in Xenopus laevis oocytes assessed as inhibition of GABA-induced current at -60 mV by Two-Electrode voltage clamp method; assay type: cell-based

Gamma-aminobutyric acid receptor subunit alpha-6 (Rattus norvegicus), sequence (P30191 whole entry): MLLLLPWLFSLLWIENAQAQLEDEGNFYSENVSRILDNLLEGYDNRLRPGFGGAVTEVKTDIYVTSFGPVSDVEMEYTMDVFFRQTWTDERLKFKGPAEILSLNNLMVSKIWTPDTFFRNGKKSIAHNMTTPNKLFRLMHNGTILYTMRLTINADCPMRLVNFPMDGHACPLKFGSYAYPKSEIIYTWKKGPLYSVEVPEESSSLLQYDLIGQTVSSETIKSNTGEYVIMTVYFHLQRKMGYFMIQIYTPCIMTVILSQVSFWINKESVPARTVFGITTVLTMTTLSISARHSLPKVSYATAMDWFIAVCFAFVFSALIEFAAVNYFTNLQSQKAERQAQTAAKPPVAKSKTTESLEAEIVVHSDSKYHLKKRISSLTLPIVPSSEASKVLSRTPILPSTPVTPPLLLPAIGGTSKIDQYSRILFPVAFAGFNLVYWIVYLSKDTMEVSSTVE
Gamma-aminobutyric acid receptor subunit alpha-6, sequence (P30191 whole entry): as above
Gamma-aminobutyric acid receptor subunit alpha-3 (Rattus norvegicus), sequence (P20236 whole entry): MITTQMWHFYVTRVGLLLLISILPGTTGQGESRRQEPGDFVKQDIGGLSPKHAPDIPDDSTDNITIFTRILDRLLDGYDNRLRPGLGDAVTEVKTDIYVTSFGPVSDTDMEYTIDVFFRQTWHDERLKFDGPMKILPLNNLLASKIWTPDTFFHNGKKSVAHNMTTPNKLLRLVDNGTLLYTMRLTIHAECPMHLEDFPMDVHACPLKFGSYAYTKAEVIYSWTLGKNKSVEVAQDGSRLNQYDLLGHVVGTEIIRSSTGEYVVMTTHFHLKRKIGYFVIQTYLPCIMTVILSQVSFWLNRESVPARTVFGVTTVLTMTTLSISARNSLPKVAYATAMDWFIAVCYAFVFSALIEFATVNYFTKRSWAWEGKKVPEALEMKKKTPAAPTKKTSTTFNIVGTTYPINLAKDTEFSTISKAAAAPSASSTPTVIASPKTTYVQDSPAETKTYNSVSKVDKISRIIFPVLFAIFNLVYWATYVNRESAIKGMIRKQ
Gamma-aminobutyric acid receptor subunit alpha-4 (Rattus norvegicus), sequence (P28471 whole entry): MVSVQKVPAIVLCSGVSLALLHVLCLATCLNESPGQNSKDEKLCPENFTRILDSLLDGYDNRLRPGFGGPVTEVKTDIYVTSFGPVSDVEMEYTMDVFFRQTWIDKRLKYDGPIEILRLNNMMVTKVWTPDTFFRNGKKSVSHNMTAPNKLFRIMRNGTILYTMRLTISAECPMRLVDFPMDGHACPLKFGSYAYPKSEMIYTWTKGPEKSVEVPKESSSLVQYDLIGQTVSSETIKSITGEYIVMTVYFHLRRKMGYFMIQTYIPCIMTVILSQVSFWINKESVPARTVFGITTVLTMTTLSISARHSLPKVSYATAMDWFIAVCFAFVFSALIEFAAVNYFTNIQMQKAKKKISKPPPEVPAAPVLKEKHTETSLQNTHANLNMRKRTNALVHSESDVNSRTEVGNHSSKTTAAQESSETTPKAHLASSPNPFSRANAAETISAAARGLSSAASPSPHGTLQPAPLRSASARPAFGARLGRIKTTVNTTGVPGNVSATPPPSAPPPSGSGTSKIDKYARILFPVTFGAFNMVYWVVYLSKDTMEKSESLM

SMILES	inhibition [1] [%]	inhibition [2] [%]	inhibition [3] [%]	inhibition [4] [%]	also measured
Cc1nnc(S)o1	-3	20	10	-4	–
Sc1nnc(C2CCN(Cc3ccccc3)CC2)o1	30	3	33	6	–
Oc1nnc(C2CCNCC2)o1	77	38	79	38	IC50 [5]: 183 µM; logIC50 [6]: 2.26; logIC50 [7]: 2.09; IC50 [8]: 123 µM; Activity [9]: 41%; Activity [10]: 42%; Activity [11]: 52%; Activity [12]: 34%; Activity [13]: 17%; Activity [14]: 18%
Oc1nnc([C@@H]2CCCN2)o1	13	5	10	8	–
CN(C)Cc1nnc(S)o1	37	22	47	3	–
NCc1nnc(S)o1	95	58	99	61	IC50 [5]: 57 µM; logIC50 [6]: 1.76; logIC50 [7]: 1.69; IC50 [8]: 49 µM
CN1CCC(c2nnc(O)o2)CC1	26	4	27	6	–
Cc1nnc(C2CCNCC2)o1	91	48	87	56	IC50 [5]: 109 µM; logIC50 [6]: 2.04; logIC50 [7]: 1.88; IC50 [8]: 76 µM; Activity [15]: 29%; Activity [12]: < 10%; Activity [16]: < 10%; Activity [17]: < 10%; Activity [13]: < 10%; Activity [14]: < 10%
Oc1nnc(C2CCN(Cc3ccccc3)CC2)o1	30	12	50	7	–
S=c1[nH]nc(C2CCCCC2)o1	-3	10	18	0	–
Oc1nnc(C2CCCCC2)o1	1	18	-2	–	–
NCc1nnc(O)n1Cc1ccccc1	2	4	11	1	–
Sc1nnc(C2CCCNC2)o1 (stereo not given)	42	12	51	15	–
Cc1nnc(O)o1	4	7	26	3	–
CS(=O)(=S)OCCNC(=O)CCCC[C@@H]1SC[C@@H]2NC(=O)N[C@@H]21 (stereo not given in full)	–	–	–	–	inhibition [18]: 75%; inhibition [19]: 60%
CN1CCC(c2nnc(S)o2)CC1	27	6	48	8	–
Oc1nnc(C2CCCNC2)o1 (stereo not given)	10	1	24	9	–
NCCc1nnc(O)o1	98	85	100	89	IC50 [5]: 9.4 µM; logIC50 [6]: 0.971; logIC50 [7]: 0.868; IC50 [8]: 7.4 µM
C[C@@H](N)c1nnc(O)o1	34	26	16	13	–
CNCc1nnc(S)o1	16	17	24	9	–
Oc1nnc(C2CCNCC2)n1Cc1ccccc1	52	18	56	14	–
CN(C)Cc1nnc(O)o1	26	3	27	5	–
c1ccc(CN2CCC(c3nnco3)CC2)cc1	-5	-5	1	1	–
CNCc1nnc(O)o1	64	14	58	22	–
Sc1nnc([C@@H]2CCCN2)o1	31	21	36	-2	–
Sc1nnc(C2CCNCC2)n1Cc1ccccc1	–	-6	–	13	–
NCCc1nnc(S)o1	67	9	61	23	–
NCc1nnc(S)n1Cc1ccccc1	–	–	–	–	Activity [1]: inactive; Activity [2]: inactive; Activity [3]: inactive; Activity [4]: inactive
